{"data": "Measured values from different studies", "effect on": "enzyme activity", "mode": "inhibitor", "CDK2 with cyclin A": "Cyclin-dependent kinase 2, with cyclin A (CDK2, Homo sapiens, UniProt P24941)", "CDK2 with cyclin E": "Cyclin-dependent kinase 2, with cyclin E (CDK2, Homo sapiens, UniProt P24941)", "note": "Protocols differ between the studies behind these lines."}
{"Structure (SMILES)": "CC(C)(C)C(=O)c1sc(NC2CCCCC2)nc1N", "target": "CDK2 with cyclin A", "concentration": "10 µM", "remaining activity": "13%"}
{"Structure (SMILES)": "Cc1ccc(C(=O)Nc2ccc(CN3CCN(C)CC3)c(C(F)(F)F)c2)cc1C#Cc1cnc2cccnn12", "target": "Cyclin-dependent kinase 2 (CDK2, Homo sapiens, UniProt P24941)", "concentration": "23.5 nM", "remaining activity": "96%"}
{"Structure (SMILES)": "CC(C)(C)c1nc(-c2cccc(NS(=O)(=O)c3c(F)cccc3F)c2F)c(-c2ccnc(N)n2)s1", "target": "Cyclin-dependent kinase 2, with cyclin E1 (CDK2, Homo sapiens, UniProt P24941)", "technique": "radiometric", "concentration": "1 µM", "remaining activity": "90%"}
{"Structure (SMILES)": "COc1cc(Cl)c(C(=O)N[C@@H](CN[C@H]2CC[C@@H](N)CC2)Cc2ccc(C#N)cc2)cc1-c1ccc(CN[C@H](C)c2ccc(C)cc2)o1", "target": "CDK2 with cyclin E", "concentration": "1 µM", "remaining activity": "90%"}
{"Structure (SMILES)": "Cc1cnc(NC2CCOCC2)nc1-n1cnc(C(=O)NC(CN)c2cc(F)cc(Cl)c2)c1 (centres unmarked)", "target": "CDK2 with cyclin A", "technique": "radiometric", "concentration": "1 µM", "remaining activity": "3%"}
{"Structure (SMILES)": "COc1cc(Nc2cnc(C#N)c(O[C@H](C)CN(C)C)n2)ncc1-c1cnn(C)c1", "target": "CDK2 with cyclin A", "technique": "radiometric", "concentration": "10 µM", "remaining activity": "91%"}
{"Structure (SMILES)": "O=C(Nc1cnn(-c2csc(C(=O)NC3COC3)c2)c1)Nc1c(F)cccc1Cl", "target": "Cyclin-dependent kinase 2, with cyclin A1 (CDK2, Homo sapiens, UniProt P24941)", "concentration": "5 µM", "remaining activity": "94.2%"}
{"Structure (SMILES)": "Cc1ccc(Nc2nccc(N(C)c3ccc4c(C)n(C)nc4c3)n2)cc1S(N)(=O)=O", "target": "CDK2 with cyclin A", "concentration": "0.5 µM", "remaining activity": "96.1%"}
{"Structure (SMILES)": "Cc1sc(C(=O)NC2COC2)cc1-n1cc(NC(=O)Nc2c(F)cccc2Cl)cn1", "target": "CDK2 with cyclin A", "concentration": "10 µM", "remaining activity": "98.3%"}
{"Structure (SMILES)": "CC(C)(O)[C@H]1CC[C@H](Nc2ccc3ncc(-c4cccc(C(F)(F)F)c4)n3n2)CC1", "target": "CDK2 with cyclin E", "concentration": "1 µM", "remaining activity": "91.1%"}
{"Structure (SMILES)": "Nc1nc(Nc2ccccc2)sc1C(=O)c1c(F)cccc1F", "target": "CDK2 with cyclin A", "concentration": "10 µM", "remaining activity": "2%"}
{"Structure (SMILES)": "Cn1c(=O)n(-c2ccc(C(C)(C)C#N)cc2)c2c3cc(-c4cnc5ccccc5c4)ccc3ncc21", "target": "CDK2 with cyclin A", "concentration": "10 µM", "remaining activity": "74%"}
{"Structure (SMILES)": "CC(C)(C)c1nc2c(s1)c1nc(N)ncc1c1ccc(NS(=O)(=O)c3c(F)cccc3F)c(F)c12", "target": "Cyclin-dependent kinase 2, with cyclin A2 (CDK2, Homo sapiens, UniProt P24941)", "technique": "radiometric", "concentration": "1 µM", "remaining activity": "70%"}
{"Structure (SMILES)": "O=C(Nc1cnn(-c2csc(C(=O)NC3COC3)c2)c1)Nc1ccccc1Cl", "target": "Cyclin-dependent kinase 2, with cyclin O (CDK2, Homo sapiens, UniProt P24941)", "concentration": "5 µM", "remaining activity": "93.2%"}
